Activity calls are given as the source filed them.
What was measured:
Mus musculus [1] = assay: Neurotoxicity in albino Swiss CD-1 mouse assessed as mean time spent on the rotarod with 24 rpm at 30 mg/kg, ip after 30 mins by rotarod test (reference value: 60.0 +/- 0.0 seconds); assay type: toxicity, organism-based; parameters: dose 30 mg/kg, route intraperitoneal; details: in vivo, 0.5 h
How it was run: (§1)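 CD-1 mice trained 3 days on a 2 cm rotarod at 18 rpm, then tested ≥24 h later, 30 min after ip dosing, at 6, 18 and 24 rpm. Failure to stay on for 1 min counted as impairment (fallers/tested; Fisher's exact); mean time on rod also recorded (ANOVA/Dunnett); 8 mice per group.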

Mus musculus [2] = assay: Neurotoxicity in albino Swiss CD-1 mouse assessed as mean time spent on the rotarod with 18 rpm at 30 mg/kg, ip after 30 mins by rotarod test (reference value: 60.0 +/- 0.0 seconds); assay type: toxicity, organism-based; parameters: dose 30 mg/kg, route intraperitoneal; details: in vivo, 0.5 h; how it was run: as §1
Mus musculus [3] = assay: Neurotoxicity in albino Swiss CD-1 mouse assessed as mean time spent on the rotarod with 6 rpm at 30 mg/kg, ip after 30 mins by rotarod test (reference value: 60.0 +/- 0.0 seconds); assay type: toxicity, organism-based; parameters: dose 30 mg/kg, route intraperitoneal; details: in vivo, 0.5 h; how it was run: as §1
Mus musculus [4] = assay: Antinociceptive activity against formalin-induced inflammatory pain in albino Swiss CD-1 mouse assessed as duration of licking response at 30 mg/kg, ip administered 30 mins prior to formalin challenge measured for 15 to 30 mins (reference value: 78.8 +/- 15.9 seconds); assay type: functional; details: route intraperitoneal
How it was run: (§2)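 Male CD-1 mice, 18–25 g, 6–12 per dose; compound suspended in 0.5% methylcellulose, given ip 30 min before 20 µl of 5% formalin intraplantar into right hind paw. Time spent licking the injected paw scored blind at 0–5 min and 15–30 min. Reduction versus vehicle-treated mice; ED50 by log-probit; mean ± SEM, ANOVA/Dunnett or t-test.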

Mus musculus [5] = assay: Antinociceptive activity against formalin-induced inflammatory pain in albino Swiss CD-1 mouse assessed as duration of licking response at 30 mg/kg, ip administered 30 mins prior to formalin challenge measured up to 5 mins (reference value: 34.8 +/- 9.4 seconds); assay type: functional; details: route intraperitoneal; how it was run: as §2
Mus musculus [6] = assay: Analgesic activity in albino Swiss CD-1 mouse assessed as reduction in formalin-induced inflammatory pain at 30 mg/kg, ip administered 30 mins prior to formalin challenge measured for 15 to 30 mins relative to control; assay type: functional; parameters: scale not given: the % may be the effect or the level left; details: route intraperitoneal; how it was run: as §2
Mus musculus [7] = assay: Analgesic activity in albino Swiss CD-1 mouse assessed as reduction in formalin-induced inflammatory pain at 30 mg/kg, ip administered 30 mins prior to formalin challenge measured up to 5 mins relative to control; assay type: functional; how it was run: as §2
Mus musculus [8] = assay: Analgesic effect in ip dosed albino Swiss CD-1 mouse assessed as inhibition of acetic acid-induced writhing administered 30 mins prior to acetic acid challenge measured for 30 mins; assay type: functional; details: albino Swiss CD-1, ip
How it was run: (§3)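 Male CD-1 mice (18–25 g), habituated 30 min in beakers, dosed ip (0.5% methylcellulose, 10 ml/kg) 30 min before ip 0.9% acetic acid in saline (10 ml/kg). Writhes counted for 30 min by blinded observers. Effect is % reduction versus vehicle group; ED50 by log-probit; mean ± SEM.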

Mus musculus [9] = assay: Analgesic effect in albino Swiss CD-1 mouse assessed as inhibition of acetic acid-induced writhing at 7.5 mg/kg, ip administered 30 mins prior to acetic acid challenge measured for 30 mins relative to control; assay type: functional; parameters: scale not given: the % may be the effect or the level left; details: route intraperitoneal; how it was run: as §3
Mus musculus [10] = assay: Analgesic effect in albino Swiss CD-1 mouse assessed as inhibition of acetic acid-induced writhing at 3.75 mg/kg, ip administered 30 mins prior to acetic acid challenge measured for 30 mins relative to control; assay type: functional; parameters: scale not given: the % may be the effect or the level left; details: route intraperitoneal; how it was run: as §3
Mus musculus [11] = assay: Analgesic effect in albino Swiss CD-1 mouse assessed as inhibition of acetic acid-induced writhing at 15 mg/kg, ip administered 30 mins prior to acetic acid challenge measured for 30 mins relative to control; assay type: functional; parameters: scale not given: the % may be the effect or the level left; details: route intraperitoneal; how it was run: as §3
Mus musculus [12] = assay: Antinociceptive activity in albino Swiss CD-1 mouse assessed as prolongation of latency time at 30 mg/kg, ip administered 30 mins prior to test by hot plate test; assay type: functional, organism-based; parameters: dose 30 mg/kg
How it was run: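 Male CD-1 mice given compound ip in 0.5% methylcellulose 30 min before placement on a plate held at 55–56 °C. Latency to hind-paw licking or jumping timed, 30 s cut-off. Compared with vehicle by ANOVA.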

Mus musculus [13] = assay: Neurotoxicity in albino Swiss CD-1 mouse assessed as motor impairment at 30 mg/kg, ip after 30 mins by rotarod test; assay type: toxicity, organism-based; parameters: dose 30 mg/kg, route intraperitoneal; details: in vivo, 0.5 h; how it was run: as §1
Mus musculus [14] = assay: Antinociceptive activity against formalin-induced inflammatory pain in albino Swiss CD-1 mouse assessed as duration of licking response at 30 mg/kg, ip administered 30 mins prior to formalin challenge measured for 15 to 30 mins (reference value: 111.6 +/- 17.1 seconds); assay type: functional; details: route intraperitoneal; how it was run: as §2
Mus musculus [15] = assay: Antinociceptive activity against formalin-induced inflammatory pain in albino Swiss CD-1 mouse assessed as duration of licking response at 15 mg/kg, ip administered 30 mins prior to formalin challenge measured for 15 to 30 mins (reference value: 111.6 +/- 17.1 seconds); assay type: functional; details: route intraperitoneal; how it was run: as §2
Mus musculus [16] = assay: Antinociceptive activity against formalin-induced inflammatory pain in albino Swiss CD-1 mouse assessed as duration of licking response at 7.5 mg/kg, ip administered 30 mins prior to formalin challenge measured for 15 to 30 mins (reference value: 111.6 +/- 17.1 seconds); assay type: functional; details: route intraperitoneal; how it was run: as §2
Mus musculus [17] = assay: Antinociceptive activity against formalin-induced inflammatory pain in albino Swiss CD-1 mouse assessed as duration of licking response at 30 mg/kg, ip administered 30 mins prior to formalin challenge measured up to 5 mins (reference value: 55.4 +/- 6.6 seconds); assay type: functional; details: route intraperitoneal; how it was run: as §2
Mus musculus [18] = assay: Antinociceptive activity against formalin-induced inflammatory pain in albino Swiss CD-1 mouse assessed as duration of licking response at 15 mg/kg, ip administered 30 mins prior to formalin challenge measured up to 5 mins (reference value: 55.4 +/- 6.6 seconds); assay type: functional; details: route intraperitoneal; how it was run: as §2
Mus musculus [19] = assay: Antinociceptive activity against formalin-induced inflammatory pain in albino Swiss CD-1 mouse assessed as duration of licking response at 7.5 mg/kg, ip administered 30 mins prior to formalin challenge measured up to 5 mins (reference value: 55.4 +/- 6.6 seconds); assay type: functional; details: route intraperitoneal; how it was run: as §2
Mus musculus [20] = assay: Analgesic activity in ip dosed albino Swiss CD-1 mouse assessed as reduction in formalin-induced inflammatory pain administered 30 mins prior to formalin challenge measured for 15 to 30 mins; assay type: functional; details: albino Swiss CD-1, ip; how it was run: as §2
Mus musculus [21] = assay: Analgesic activity in albino Swiss CD-1 mouse assessed as reduction in formalin-induced inflammatory pain at 15 mg/kg, ip administered 30 mins prior to formalin challenge measured for 15 to 30 mins relative to control; assay type: functional; parameters: scale not given: the % may be the effect or the level left; details: route intraperitoneal; how it was run: as §2
Mus musculus [22] = assay: Analgesic activity in albino Swiss CD-1 mouse assessed as reduction in formalin-induced inflammatory pain at 15 mg/kg, ip administered 30 mins prior to formalin challenge measured up to 5 mins relative to control; assay type: functional; parameters: scale not given: the % may be the effect or the level left; how it was run: as §2
Mus musculus [23] = assay: Analgesic activity in albino Swiss CD-1 mouse assessed as reduction in formalin-induced inflammatory pain at 7.5 mg/kg, ip administered 30 mins prior to formalin challenge measured up to 5 mins relative to control; assay type: functional; parameters: scale not given: the % may be the effect or the level left; how it was run: as §2
Mus musculus [24] = assay: Analgesic activity in ip dosed albino Swiss CD-1 mouse assessed as reduction in formalin-induced inflammatory pain administered 30 mins prior to formalin challenge measured up to 5 mins; assay type: functional; details: albino Swiss CD-1, ip; how it was run: as §2
Mus musculus [25] = assay: Analgesic activity in albino Swiss CD-1 mouse assessed as reduction in formalin-induced inflammatory pain at 7.5 mg/kg, ip administered 30 mins prior to formalin challenge measured for 15 to 30 mins relative to control; assay type: functional; parameters: scale not given: the % may be the effect or the level left; details: route intraperitoneal; how it was run: as §2
Mus musculus [26] = assay: Analgesic effect in albino Swiss CD-1 mouse assessed as inhibition of acetic acid-induced writhing at 30 mg/kg, ip administered 30 mins prior to acetic acid challenge measured for 30 mins relative to control; assay type: functional; parameters: scale not given: the % may be the effect or the level left; details: route intraperitoneal; how it was run: as §3
[27] = Inhibition of mouse GAT4-mediated [3H]GABA uptake stably transfected in HEK293 cells; assay type: cell-based
[28] = target: T1, Sodium- and chloride-dependent GABA transporter 1 (Mus musculus, UniProt P31648); assay: Binding affinity to mouse GAT1 stably transfected in HEK293 cells by NO-711 binding assay; assay type: cell-based
[29] = target: T1, Sodium- and chloride-dependent GABA transporter 1; assay: Inhibition of mouse GAT1-mediated [3H]GABA uptake stably transfected in HEK293 cells; assay type: cell-based
Mus musculus [30] = assay: Analgesic effect in albino Swiss CD-1 mouse assessed as inhibition of acetic acid-induced writhing at 20 mg/kg, ip administered 30 mins prior to acetic acid challenge measured for 30 mins relative to control; assay type: functional; parameters: scale not given: the % may be the effect or the level left; details: route intraperitoneal; how it was run: as §3

Compound | Time (Mus musculus [1]) [s] | Time (Mus musculus [2]) [s] | Time (Mus musculus [3]) [s] | Activity (Mus musculus [6]) [%] | Activity (Mus musculus [7]) | ED50 (Mus musculus [8]) [mg/kg] | Activity (Mus musculus [11]) [%] | Activity (Mus musculus [12]) | Activity (Mus musculus [13]) | Time (Mus musculus [14]) [s] | Time (Mus musculus [15]) [s] | Time (Mus musculus [16]) [s] | Time (Mus musculus [17]) [s] | Time (Mus musculus [18]) [s] | Time (Mus musculus [19]) [s] | Activity (Mus musculus [21]) [%] | Activity (Mus musculus [25]) [%] | Activity (Mus musculus [26]) [%] | IC50 [27] [µM] | Ki [28] [µM] | further results
COc1ccc(C(OCCN2CCC[C@H](C(=O)O)C2)(c2ccc(OC)cc2)c2ccc(OC)cc2)cc1 | 59 | 56.3 | 59.6 | 39.5 | inactive | 7.1 | 70.5 | inactive | – | – | – | – | – | – | – | – | – | – | – | – | Time (Mus musculus [4]): 47.7 s; Time (Mus musculus [5]): 35.6 s; Activity (Mus musculus [9]): 62.7%; Activity (Mus musculus [10]): 23.3%
O=C(NCc1ccccc1)C(CCO)N1CCC(=C(c2ccccc2)c2ccccc2)CC1 (centres undefined) | 60 | 60 | 60 | 85.4 | – | – | – | inactive | Non-toxic | 16.3 | 39.6 | 75.1 | 27.7 | 31 | 39 | 64.5 | 32.7 | 29.8 | 33.1 | 9.12 | ED50 (Mus musculus [20]): 11.1 mg/kg; Activity (Mus musculus [22]; route intraperitoneal): 44%; Activity (Mus musculus [23]; route intraperitoneal): 29.6%; Activity (Mus musculus [7]; route intraperitoneal): 50%; ED50 (Mus musculus [24]): 27.1 mg/kg; IC50 [29]: 14.8 µM
O=C(NCc1ccc(F)cc1)C(CCO)N1CCC(=C(c2ccccc2)c2ccccc2)CC1 (centres undefined) | 60 | 60 | 60 | 78.5 | inactive | 18.1 | 28.9 | inactive | Non-toxic | 24 | 17.8 | 30.9 | 58.1 | 50.4 | 59.9 | 84.1 | 72.3 | 79.4 | 26.3 | 11.5 | Activity (Mus musculus [22]): inactive; Activity (Mus musculus [23]): inactive; Activity (Mus musculus [30]): 69.9%; IC50 [29]: 9.77 µM
